Measurements pooled from the literature.
Lines come from different studies, so protocols differ.
Target: Serine/threonine-protein kinase BRSK2 (BRSK2, Homo sapiens, UniProt Q8IWQ3)
Sequence (Q8IWQ3 1-736, as in one of the studies): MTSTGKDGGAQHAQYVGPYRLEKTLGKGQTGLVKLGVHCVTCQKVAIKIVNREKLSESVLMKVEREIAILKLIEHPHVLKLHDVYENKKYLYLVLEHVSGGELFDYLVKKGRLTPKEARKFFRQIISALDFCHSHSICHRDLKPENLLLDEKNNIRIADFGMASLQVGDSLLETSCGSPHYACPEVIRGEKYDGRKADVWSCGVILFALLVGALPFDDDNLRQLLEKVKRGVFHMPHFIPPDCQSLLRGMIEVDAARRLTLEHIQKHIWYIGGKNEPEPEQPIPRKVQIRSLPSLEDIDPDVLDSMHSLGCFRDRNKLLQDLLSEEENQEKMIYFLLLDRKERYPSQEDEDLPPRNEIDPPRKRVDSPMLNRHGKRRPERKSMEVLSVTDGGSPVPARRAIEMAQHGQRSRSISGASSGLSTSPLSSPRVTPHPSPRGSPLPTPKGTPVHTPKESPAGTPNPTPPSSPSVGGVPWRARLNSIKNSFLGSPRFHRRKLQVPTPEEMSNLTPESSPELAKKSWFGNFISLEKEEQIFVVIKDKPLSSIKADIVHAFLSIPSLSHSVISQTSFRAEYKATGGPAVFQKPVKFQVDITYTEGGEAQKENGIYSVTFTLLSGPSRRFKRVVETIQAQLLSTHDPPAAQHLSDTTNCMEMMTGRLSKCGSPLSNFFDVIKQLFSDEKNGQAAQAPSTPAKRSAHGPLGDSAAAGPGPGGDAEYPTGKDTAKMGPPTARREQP

SMILES | read-out | technique | concentration | remaining binding [%]
O=C(c1ccc(Nc2ncc(Cl)c(-c3cc4ccccc4s3)n2)cc1)N1CCC(N2CCCC2)CC1 | binding | competition with immobilised ligand | 1 µM | 53
CCN1CCN(Cc2ccc(C(=O)Nc3ccc(C)c(Oc4ccc5c(c4)CC(=O)N5)c3)cc2C(F)(F)F)CC1 | binding | competition with immobilised ligand | 1 µM | 100
O=C(Nc1cccnn1)N1CC(C/C=C/c2cncc(Oc3ccc(C(F)(F)F)cn3)n2)C1 | cell-free assay | competition with immobilised ligand | 1 µM | 100
c1cncc(-c2cccc(Nc3nccc(NC4CCCCC4)n3)c2)c1 | binding | competition with immobilised ligand | 10 µM | 99
CC1CCCN1c1nccc(-c2cnn3ncccc23)n1 (stereo not drawn) | binding | – | 1 µM | 100
COc1cnc(Nc2cccc(S(N)(=O)=O)c2)nc1N1CCN(c2ccccc2)C(=O)C1 | binding | competition with immobilised ligand | 1 µM | 100
Nc1ncc2c(n1)-c1c([nH]c3ccc(C#CC4CC4)cc13)CCCC2 | binding | competition with immobilised ligand | 1 µM | 93
O=C(O)[C@@H]1[C@@H](Cn2nnc3ccccc3c2=O)CC[C@H]1C(=O)c1ccc(OCCC2CCOCC2)cc1 | cell-free assay | competition with immobilised ligand | 1 µM | 100
O=C(NCC1CCOCC1)c1n[nH]cc1NC(=O)c1c(F)cccc1F | binding | competition with immobilised ligand | 1 µM | 95
Nc1cnc(N2CCc3cc(S(=O)(=O)Nc4c(F)cc(Cl)cc4F)cc(N4CCCC4=O)c32)nc1 | cell-free assay | competition with immobilised ligand | 1 µM | 80
C[C@@H]1CCN(c2nccc(-c3cnn4ncccc34)n2)C1 | binding | – | 1 µM | 91
CCCCN(CCCC)C(=O)CN1C[C@H](c2cc(OC)c3c(c2)OCO3)[C@@H](C(=O)O)[C@@H]1CC(C)(C)CCC | cell-free assay | competition with immobilised ligand | 1 µM | 95.6
O=C(c1ccc(Nc2ncc(Cl)c(-c3ccc(Cl)s3)n2)cc1)N1CCC(N2CCCC2)CC1 | binding | competition with immobilised ligand | 1 µM | 58
COc1ccnn2ncc(-c3ccnc(N(C)C)n3)c12 | binding | – | 1 µM | 76
C[C@H](c1ccc(F)cc1)N(Cc1cccc(C(=O)O)c1)C(=O)c1cnc2ccccc2c1 | cell-free assay | competition with immobilised ligand | 1 µM | 100
c1cnn2ncc(-c3ccnc(N4CCC45COC5)n3)c2c1 | binding | – | 1 µM | 84
Cc1cnc(Nc2ccc(C(=O)N3CCC(N4CCCC4)CC3)cc2)nc1-c1cc2ccccc2s1 | binding | competition with immobilised ligand | 1 µM | 42
N[C@H]1CCN(c2nccc(-c3cnn4ncccc34)n2)C1 | binding | – | 1 µM | 100
O=C(Nc1cnc(Oc2ccc(F)cc2)nc1)N1CCc2ncccc2[C@@H]1c1ccc(F)cc1 | cell-free assay | competition with immobilised ligand | 1 µM | 89
CNC(=O)[C@@H]1CC[C@@H](n2c(-c3ccc4cnccc4c3)nc3ccc(C(=O)NCc4cccc(C(N)=O)c4)cc32)C1 | binding | competition with immobilised ligand | 1 µM | 93
CN(CCCC(F)(F)F)c1nccc(-c2cnn3ncccc23)n1 | binding | – | 1 µM | 100
